Assay results gathered from unrelated publications.
Compare with care: the assays were run in different laboratories.
Action: inhibitor
CDK7: Cyclin-dependent kinase 7 (CDK7, Homo sapiens, UniProt P50613)
CDK7 with cyclin H: Cyclin-dependent kinase 7, with cyclin H (CDK7, Homo sapiens, UniProt P50613)

SMILES | target | assay | setting | inhibition
c1ccc(CNc2nc(N3CCOc4ccccc43)nc3c2CCCC3)cc1 | CDK7 | target engagement in cells, chemoproteomics | 20 mM | -1.7%
COc1cc(-c2cc(-c3ccc(N4CCNCC4)cc3)cnc2C)cc(OC)c1OC | CDK7 | enzyme activity | 1 µM | 2%
Cn1cnc(Br)c1C1=CN(c2ncnc3[nH]cnc23)CCS1 | CDK7 | enzyme activity, radiometric | 50 nM | 21.6%
COC(=O)[C@H]1[C@H]2C[C@@H]3c4[nH]c5cc(OC)ccc5c4CCN3C[C@H]2C[C@@H](OC(=O)c2cc(OC)c(OC)c(OC)c2)[C@@H]1OC | CDK7 with cyclin H | enzyme activity, ADP detection | 10 µM | -37.8%
C=CC(=O)Nc1cc(Nc2nccc(Nc3cc(Cl)c(F)cc3C(C)(C)O)n2)c(OC)cc1N1CC[C@@H](N(C)C)C1 | CDK7 with cyclin H | enzyme activity | 1 µM | 14%
COc1c2c(cc3oc(-c4ccccc4)cc(=O)c13)OCO2 | CDK7 with cyclin H | enzyme activity, ADP detection | 10 µM | 94.4%
COc1cccc2c(NCc3ccccc3)nc(-n3c(N)nc4ccccc43)nc12 | CDK7 | target engagement in cells, chemoproteomics | 20 mM | 2.5%
Cc1ccc(Nc2nccc(N(C)c3ccc4c(C)n(C)nc4c3)n2)cc1S(N)(=O)=O | CDK7 with cyclin H | enzyme activity | 10 µM | 34%
COC1=C(OC)C(=O)C(C/C=C(\C)CC/C=C(\C)CC/C=C(\C)CC/C=C(\C)CC/C=C(\C)CC/C=C(\C)CC/C=C(\C)CC/C=C(\C)CC/C=C(\C)CCC=C(C)C)=C(C)C1=O | CDK7 with cyclin H | enzyme activity, ADP detection | 10 µM | 6.6%
Cc1ccc(-n2nc(C(C)(C)C)cc2NC(=O)Nc2ccc(OCCN3CCOCC3)c3ccccc23)cc1 | CDK7 | enzyme activity | 10 µM | 17%
